Screening data deposited in PubChem by several laboratories.
Biofilm kill mix = clotrimazole potentiators killing C. albicans biofilm, primary screen, 4-compound mixtures; C. albicans biofilm persisters + clotrimazole, fluorescence viability; primary screen in compound mixtures of four per well; inhibition, % at 7.6 µM; 0.02% of 120,000 active;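 active = inhibition above 30.3% in the primary screen of four-compound pools, then above 30% when the compound was retested; inconclusive = passed the primary limit but could not be retested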;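 note: compounds exposed to preformed 24 h biofilms for 48 h; 0% = untreated biofilm control and 100% = clotrimazole plus chlorhexidine kill blank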
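Incubation: 24 h biofilm formation, then 48 h compound exposure, 37 °C | Material: C. albicans biofilms | Buffer or medium: RPMI/MOPS medium, pH 7.0 | Measured by: 2-h Alamar Blue fluorescence, 535/590 nm excitation/emission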
RGS16-Gao HTS = modulators of RGS16 binding to Galphao, primary screen, biochemical, human proteins, multiplexed bead flow cytometry; binding response (% of control), % at 10 µM; bead-based flow cytometry RGS16-Galphao binding, fluorescence; actives lie on both sides; 0.38% of 220,000 active;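 note: Galphao activated by GDP with aluminum fluoride before binding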
RGS7-Gao = RGS7-Galphao binding modulators, primary screen, biochemical, multiplexed bead flow cytometry; 0.35% of 220,000 active; actives lie on both sides; binding response (% of control), % at 10 µM; in the data active = binding response below about 49% or above about 150%; inconclusive = no clear call, values can overlap the other calls; inactive = in between;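 note: fluorescent Galphao held in activated GDP-AlF4 state binding bead-coupled RGS7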
Target sequence (P09471 whole entry, looked up): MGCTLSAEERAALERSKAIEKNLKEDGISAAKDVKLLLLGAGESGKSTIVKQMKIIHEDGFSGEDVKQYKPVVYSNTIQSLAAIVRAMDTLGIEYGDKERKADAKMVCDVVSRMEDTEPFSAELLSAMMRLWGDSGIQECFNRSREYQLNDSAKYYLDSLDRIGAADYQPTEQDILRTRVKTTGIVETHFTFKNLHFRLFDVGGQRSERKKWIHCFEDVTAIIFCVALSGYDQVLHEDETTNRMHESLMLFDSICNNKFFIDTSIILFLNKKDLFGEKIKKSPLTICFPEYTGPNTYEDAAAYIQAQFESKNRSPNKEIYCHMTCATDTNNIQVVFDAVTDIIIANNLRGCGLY
RGS4-Gao reg = modulators of RGS4 binding to Galphao, primary screen, biochemical, multiplexed bead flow cytometry; actives lie on both sides; binding response (% of control), % at 10 µM; 0.33% of 220,000 active; Guanine nucleotide-binding protein G(o) subunit alpha (Homo sapiens), P09471; in the data active = binding response below about 49% or above about 150%; inactive = in between;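 note: fluorescent Galphao activated with aluminum fluoride binding bead-coupled RGS4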
RGS8-Gao = RGS8-Galphao binding modulators, primary screen, biochemical, multiplexed bead flow cytometry; Guanine nucleotide-binding protein G(o) subunit alpha (Homo sapiens), P09471; actives lie on both sides; response (percent of control binding), % at 10 µM; 0.34% of 220,000 active; AID 1423, 2008; in the data active = response below about 60% or above about 140%; inactive = in between;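 note: Galphao activated as the GDP aluminium fluoride complex binding bead-coupled RGS8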
RGS4-Gao HTS = modulators of RGS–Galpha-o binding, primary screen, biochemical, multiplexed beads, flow cytometry, RGS4/7/8/16/19. multiplexed bead flow cytometry. AID 1504, 2009. RGS4–Galpha-o binding response, % at 10 µM. shares compounds with RGS16-Gao HTS. 99% of 1,600 active;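 note: fluorescently labeled Galpha-o bound to GDP with aluminium fluoride binding biotinylated RGS beads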
Biotin-avidin = disruption of biotin probe capture by avidin, counter-screen for RGS protein interaction modulators, biochemical, flow cytometry, bead-based. shares compounds with RGS16-Gao HTS. streptavidin beads, fluorescein-biotin binding. inhibition, % at 10 µM. 1,700 tested, under 10 active. AID 1783, 2009;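 active = inhibition above 50%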;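 note: median green fluorescence of gated singlet beads compared with DMSO control wells; 0% = DMSO wells and 100% = complete loss of bead fluorescence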
RGS8-Gao confirm = RGS8-Galphao binding modulators, confirmation, biochemical, multiplexed bead flow cytometry, single concentration; shares compounds with RGS16-Gao HTS; bead-based flow cytometry RGS8-Galphao binding, fluorescence; actives lie on both sides; binding response (% of control), % at 10 µM; 3% of 1,700 active; AID 1836, 2009; in the data active = binding response below about 72% or above about 130%; inactive = in between;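 note: Galphao activated as GDP AlF4 complex before binding bead RGS8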
RGS7-Gao confirm = RGS7-Galphao binding modulators, confirmation, biochemical, multiplexed bead flow cytometry, single concentration; shares compounds with RGS16-Gao HTS; bead-based flow cytometry RGS7-Galphao binding; actives lie on both sides; AID 1837, 2009; 7.8% of 1,700 active; response (percent of control binding), % at 10 µM; in the data active = response below about 75% or above about 130%; inactive = in between;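 note: fluorescent Galphao activated with GDP and aluminum fluoride binding bead-coupled RGS7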
RGS16-Gao conf = modulators of RGS16-Galphao protein binding, confirmation, biochemical, single concentration, multiplexed bead flow cytometry. bead-based flow cytometry; actives lie on both sides. response (% of control binding), % at 10 µM. shares compounds with RGS16-Gao HTS. AID 1838, 2009. 4% of 1,700 active; in the data active = response below about 74% or above about 130%; inactive = in between;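 note: Galphao activated as the GDP aluminium fluoride complex binding bead-coupled RGS16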
RGS4-Gao confirm = modulators of RGS4-Galphao protein binding, confirmation, biochemical, single concentration, multiplexed bead flow cytometry. shares compounds with RGS16-Gao HTS. binding response (% of control), % at 10 µM. 4% of 1,700 active. AID 1840, 2009. actives lie on both sides; in the data active = binding response below about 74% or above about 130%; inactive = in between
RGS19-Gao single = regulators of RGS19-Galphao binding, confirmation, biochemical, single point, multiplexed bead flow cytometry | shares compounds with RGS16-Gao HTS | bead-based flow cytometry RGS19-Galphao binding; actives lie on both sides | response (percent of control binding), % at 10 µM | 5% of 1,700 active | AID 1841, 2009; in the data active = response below about 50% or above about 160%; inactive = in between;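 note: 100% = no compound control and 0% = blank background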
Target sequence (P09471 whole entry, looked up): as above
Target sequence (P49795 whole entry, looked up): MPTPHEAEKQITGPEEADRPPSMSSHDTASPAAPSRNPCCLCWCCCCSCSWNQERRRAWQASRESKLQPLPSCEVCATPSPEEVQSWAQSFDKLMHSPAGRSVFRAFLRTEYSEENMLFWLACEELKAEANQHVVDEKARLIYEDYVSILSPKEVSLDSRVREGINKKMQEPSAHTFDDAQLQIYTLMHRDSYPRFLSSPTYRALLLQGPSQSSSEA
* hit, by the source's call; i = inactive; ? = inconclusive; · = no result given; [ ] = dose if it differs, or a comment. Only some compounds are listed: those with a hit (about 0.74% of all), similar ones and a draw of the others. Unless noted, the rule behind the calls is not given here.

SMILES	Biofilm kill mix	RGS16-Gao HTS	RGS7-Gao	RGS4-Gao reg	RGS8-Gao	Biotin-avidin	RGS8-Gao confirm	RGS7-Gao confirm	RGS16-Gao conf	RGS4-Gao confirm	RGS19-Gao single	others
C/C(=N\NC(=O)Cc1cccn1C)c1ccc2ccccc2c1	·	52.6	35.8*	68.0	36.0*	1.0	101.7	100.5	103.3	103.3	125.5	RGS4-Gao HTS=68.0*
COC(=O)c1cc(Br)c(=O)n(-c2cccc(F)c2)c1	·	108.1	104.6	104.3	101.7	·	·	·	·	·	·
COC(=O)C1=C(C)N(Cc2ccco2)C(=O)/C1=C\c1ccc(N(C)C)cc1	-2.8	230.9*[activator]	109.9	110.8	130.2	-0.2	100.0	98.1	102.0	101.4	106.0	RGS4-Gao HTS=110.8*
Cc1c(-c2n[nH]c(=S)n2-c2ccc(Br)cc2)nnn1-c1ccc(Cl)cc1	12.7	103.3	·	109.9	102.5	-1.9	85.6	98.2	86.2	89.5	66.9
COC(=O)c1ccc(S(=O)(=O)NC(C)(C)C)n1C	18.0	99.9	?	101.8	103.2	·	·	·	·	·	·
CCC(OC(=O)c1cc2sccc2n1C)C(=O)NCC1CCCO1 (stereo unspecified)	·	203.3*[activator]	161.1*[activator]	190.0*[activator]	106.5	-1.1	101.4	95.2	98.9	99.1	106.3
COc1ccc(/C=C(/C(=O)c2ccc(Cl)cc2Cl)n2cncn2)cc1	·	101.4	103.7	99.6	100.7	·	·	·	·	·	·
CCc1nc(SCC(=O)c2ccc3c(c2)OCCO3)c2ccccc2n1	·	242.1	111.0	119.9	142.5*[activator]	-1.3	105.5	106.3	105.2	105.1	97.1	RGS4-Gao HTS=119.9*
Cc1oc(-c2ccc(Cl)cc2)nc1CSCC(=O)NCCCN1CCOCC1	·	227.9*[activator]	164.0*[activator]	187.1*[activator]	111.5	-0.3	102.1	101.4	105.2	102.0	104.8
O=C(CSc1nccc(=O)[nH]1)c1cc2ccccc2o1	21.3	93.6	?	97.2	96.7	·	·	·	·	·	·
O=C(CN1CCN(c2ccccc2O)CC1)NC(c1ccccc1)c1ccccc1	26.1	243.7*[activator]	114.5	114.4	136.6	2.4	104.7	105.2	101.3	104.2	92.3	RGS4-Gao HTS=114.4*
COc1ccc(N2CCN(C(=O)c3cccc4nc(C)oc34)CC2)cc1	10.2	12.7*	18.5*	22.2*	15.1*	-0.1	99.8	95.2	97.5	96.0	86.4
CCOC(=O)C1(CC2CC2)CCN(C(=O)c2ocnc2C)CC1	13.1	101.6	101.4	102.2	102.5	·	·	·	·	·	·
O=[N+]([O-])c1ccc(-n2cnc3ccccc32)c([N+](=O)[O-])c1	10.7	97.3	92.3	96.8	96.8	·	·	·	·	·	·
COC(=O)c1sc(-c2cccs2)cc1N	12.4	159.1	?	173.3*[activator]	116.2	1.4	99.6	99.4	98.4	100.6	97.3
O=C(C[n+]1cccc(CNC(=O)c2ccc(OC(F)F)cc2)c1)Nc1cccc(C(F)(F)F)c1	12.1	107.2	104.1	105.5	106.5	·	·	·	·	·	·
C[n+]1ccc(C(=O)N/N=C/c2ccco2)cc1	12.2	100.7	98.4	101.6	99.3	·	·	·	·	·	·
Cc1cccc(NC(=O)CN2NS(=O)(=O)c3ccccc3C2=O)c1	·	105.4	100.7	100.1	101.2	·	·	·	·	·	·
Cn1c(=O)c2c(nc(SCCN3CCOCC3)n2Cc2ccc(F)cc2)n(C)c1=O	·	i	132.8	138.7	157.9*[activator]	-0.3	103.1	105.5	105.6	101.2	111.9	RGS4-Gao HTS=138.7*
CC(C)CC(=O)/C(=C\c1ccc(Cl)cc1Cl)n1cncn1	12.1	-1.2	50.9	47.8*	42.1*	0.7	87.5	79.8	87.1	89.6	81.1
O=C(c1cccnc1Nc1ccc2c(c1)CCC2)N1CCOCC1	·	-1.9*	-1.2*	-3.1*	8.5*	-1.6	101.2	96.5	101.6	101.4	101.3
O=C(Cn1c2ccccc2c(=O)c2ccccc21)N/N=C/c1ccc(N2CCCC2)c([N+](=O)[O-])c1	11.0	96.8	90.0	90.8	98.0	·	·	·	·	·	·
CCOC(=O)C1(CC2CCCCO2)CCN(S(=O)(=O)c2c(C)nn(C)c2C)CC1 (stereo unspecified)	10.6	105.7	94.1	99.0	100.0	·	·	·	·	·	·
O=[N+]([O-])c1ccccc1OCCOc1ccccc1[N+](=O)[O-]	13.0	101.5	?	99.5	99.8	·	·	·	·	·	·
COC1CCN(C(=O)CC2C(=O)NCCN2CC2CCCCC2)CC1 (stereo unspecified)	9.3	97.4	97.5	97.9	99.7	·	·	·	·	·	·
Cc1cc(NC(=O)CSc2nc(-c3ccc(F)cc3)cs2)no1	·	89.3	85.4	87.0	90.7	·	·	·	·	·	·
C/C(=N\NC(=O)Cc1cccn1C)c1cccc2ccccc12	·	76.4	76.5	90.6	77.5	·	·	·	·	·	·
CCN1C(=O)N(S(=O)(=O)c2ccc(C)cc2)[C@@H](c2ccccc2)C(C(=O)OC)=C1C	18.4	104.7	?	101.2	100.7	·	·	·	·	·	·
O=C(CN1CCN(c2ccccc2O)CC1)NCCCc1ccccc1	10.0	102.2	99.5	99.4	102.4	·	·	·	·	·	·
COc1ccc(C2C(C#N)=C(N)Oc3c2sc2nc(C)cc(C)c32)cc1 (stereo unspecified)	·	187.1*[activator]	117.3	121.0	103.2	-0.9	101.2	101.0	99.5	102.1	104.3	RGS4-Gao HTS=121.0*
